Results from different studies.
Compare with care: the assays were run in different laboratories.
RPS6KA1: Ribosomal protein S6 kinase alpha-1 (RPS6KA1, Homo sapiens, UniProt Q15418)
RPS6KA1 N-terminal kinase domain: Ribosomal protein S6 kinase alpha-1, N-terminal kinase domain (RPS6KA1, Homo sapiens, UniProt Q15418)
RPS6KA1 C-terminal kinase domain: Ribosomal protein S6 kinase alpha-1, C-terminal kinase domain (RPS6KA1, Homo sapiens, UniProt Q15418)

`CC(C)c1ccc(NC(=O)c2cccs2)c(-c2nc3ccccc3[nH]c2=O)c1` gave an activity vs control of 96% (RPS6KA1; enzyme activity, inhibitor; 1 µM).
`CCC(=O)N[C@@H]1CC[C@H](C(=O)N(C)c2ccc(-c3nc4ccccc4o3)cc2)C1` has a remaining binding of 100% (RPS6KA1 N-terminal kinase domain; cell-free assay, competition with immobilised ligand; 1 µM).
With `C[C@H]1CCN(c2nccc(-c3cnn4ncccc34)n2)C1` the remaining binding was 30% (RPS6KA1 C-terminal kinase domain; binding, competition with immobilised ligand; 1 µM).
With `CN1CC(Oc2cnc(C#N)cc2-c2ccn3nc(NC(=O)C4CC4)cc3c2)C1` the inhibition was 31% (RPS6KA1; enzyme activity, inhibitor; 1 µM).
`CNCc1ccccc1-c1csc([C@H](C)Nc2nc(C)nc3cc(OC)c(OC)cc23)c1` gave a remaining binding of 100% (RPS6KA1 C-terminal kinase domain; cell-free assay, competition with immobilised ligand; 1 µM).
The remaining activity of `Cc1cnc(NC2CCOCC2)nc1-n1cnc(C(=O)NC(CN)c2cc(F)cc(Cl)c2)c1` (centres unmarked) is reported as 44% (RPS6KA1; enzyme activity, inhibitor, radiometric; 1 µM).
For `O=C(Nc1cnn(-c2csc(C(=O)NC3COC3)c2)c1)Nc1ccccc1Cl`, the remaining activity was 92.4% (RPS6KA1; enzyme activity, inhibitor; 5 µM).
`CC(C)(C)C(=O)c1sc(NC2CCCCC2)nc1N` has a remaining activity of 89% (RPS6KA1; enzyme activity, inhibitor; 10 µM).
With `Cc1cnn2ncc(-c3ccnc(N(C)C)n3)c2c1` the remaining binding was 64% (RPS6KA1 C-terminal kinase domain; binding, competition with immobilised ligand; 1 µM).
With `CC/C(=N\NC(=O)NCc1cccc(O)c1)c1ccc(O)c(C)c1O` the inhibition was 72.1% (RPS6KA1; enzyme activity, inhibitor; 0.1 µM).
With `COc1cc2c(Nc3ccc(Br)cc3F)ncnc2cc1OCC1CCN(C)CC1` the remaining signal was 102% (RPS6KA1; cell-free assay; 0.5 µM).
For `Nc1ncnc2occ(-c3ccc(NC(=O)Nc4cc(C(F)(F)F)ccc4F)cc3)c12`, the remaining signal was 2% (RPS6KA1 N-terminal kinase domain; cell-free assay, inhibitor; 20 µM).
With `Cc1c[nH]c2nccc(Oc3c(F)cc(Nc4cc(Cl)nc(N)n4)cc3F)c12` the remaining binding was 91% (RPS6KA1 N-terminal kinase domain; cell-free assay, competition with immobilised ligand; 0.1 µM).
For `CCCCNc1ncc2c(-c3ccc(F)cc3)nn(C[C@H]3CC[C@H](N)CC3)c2n1`, the inhibition was 63.4% (RPS6KA1 C-terminal kinase domain; target engagement in cells, inhibitor, chemoproteomics; 20 mM).
For `O=C(Nc1cnc(Oc2ccc(F)cc2)nc1)N1CCc2ncccc2[C@@H]1c1ccc(F)cc1`, the remaining binding was 71% (RPS6KA1 N-terminal kinase domain; cell-free assay, competition with immobilised ligand; 1 µM).
The remaining signal of `N#CCCc1ccc2c(c1)-c1[nH]c3ccc([N+](=O)[O-])cc3c1CC(=O)N2` is reported as 59.9% (RPS6KA1; cell-free assay; 0.5 µM).
The inhibition of `CCOc1cc(-c2nncn2C)ccc1Nc1ncc2cc(C)nc(NCC(C)(C)C)c2n1` is reported as < 15% (RPS6KA1; enzyme activity, inhibitor, FRET; 1 µM).
`Nc1cnc(N2CCc3cc(S(=O)(=O)Nc4c(F)cc(Cl)cc4F)cc(N4CCCC4=O)c32)nc1` gave a remaining binding of 93% (RPS6KA1 N-terminal kinase domain; cell-free assay, competition with immobilised ligand; 1 µM).
`CNc1cc(Oc2cc(C(=O)Nc3cc(N4CCN(C)CC4)cc(C(F)(F)F)c3)ccc2C)ncn1` has an inhibition of -27.6% (RPS6KA1 C-terminal kinase domain; target engagement in cells, inhibitor, chemoproteomics; Huh-7; 1 µM).
`CC1CCCN1c1nccc(-c2cnn3ncccc23)n1` (centres unmarked) gave a remaining binding of 77% (RPS6KA1 C-terminal kinase domain; binding, competition with immobilised ligand; 1 µM).
`O=C1NC(=O)c2cc(Nc3ccc(F)cc3)c(Nc3ccc(F)cc3)cc21` gave a remaining signal of 97.7% (RPS6KA1; cell-free assay; 0.5 µM).
`Oc1cccc(-c2nc(N3CCOCC3)c3oc4ncccc4c3n2)c1` gave a remaining activity of 101% (RPS6KA1; enzyme activity, inhibitor; 10 µM).
`CNC(=O)c1ccc(Nc2ncc(C(F)(F)F)c(NCc3nccnc3N(C)S(C)(=O)=O)n2)cc1` has a remaining binding of 71% (RPS6KA1 C-terminal kinase domain; cell-free assay, competition with immobilised ligand; 0.1 µM).
